# Compound activity (PubChem BioAssay)
# Rows were chosen to be rich in hits. Some 0.74% of all compounds tested hit in one or more screens of this group.
# ASAP1 inh = inhibitors of human ASAP1 ArfGAP activity, primary screen, biochemical, fluorescence polarization; ASAP1-stimulated ARF1 GTP hydrolysis, GDP FP detection; AID 624377, 2012; Arf-GAP with SH3 domain, ANK repeat and PH domain-containing protein 1 (Homo sapiens), …; 360,000 tested, 0.19% active; inhibition, % at 16.5 µM; in the data active means inhibition above about 25%
# Target sequence (Q9ULH1 325-724 limits assumed): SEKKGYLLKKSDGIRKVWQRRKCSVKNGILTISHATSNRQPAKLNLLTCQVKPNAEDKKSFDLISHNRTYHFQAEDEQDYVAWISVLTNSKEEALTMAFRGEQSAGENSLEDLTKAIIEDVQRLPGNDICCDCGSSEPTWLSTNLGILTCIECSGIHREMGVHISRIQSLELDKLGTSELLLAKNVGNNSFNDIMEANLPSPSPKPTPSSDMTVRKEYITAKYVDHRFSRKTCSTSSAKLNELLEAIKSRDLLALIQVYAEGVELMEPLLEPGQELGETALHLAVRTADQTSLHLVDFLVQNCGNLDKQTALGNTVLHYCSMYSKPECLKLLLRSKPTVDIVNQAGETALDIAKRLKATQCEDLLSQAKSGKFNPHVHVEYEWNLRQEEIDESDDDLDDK
# ARFGAP1 inh = inhibitors of rat ARFGAP1 GAP activity, primary screen, biochemical, fluorescence polarization, GDP tracer | ADP-ribosylation factor GTPase-activating protein 1 (Rattus norvegicus), Q62848 | Arfgap1-stimulated ARF1 GTP hydrolysis, GDP FP detection | inhibition, % at 16.5 µM | 360,000 tested, 0.26% active | AID 651572, 2012;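 active means inhibition above a per-plate limit, mean inhibition of low control wells plus 3 SD, cut at about 25% in these data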
# Target sequence (Q62848 1-136 limits assumed): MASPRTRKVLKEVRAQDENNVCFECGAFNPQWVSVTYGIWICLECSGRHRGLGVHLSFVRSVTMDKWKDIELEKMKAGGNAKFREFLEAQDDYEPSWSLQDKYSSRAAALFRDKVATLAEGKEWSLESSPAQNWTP
#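 Assay system: Rat Arfgap1 GAP domain (His6, aa 1-136), purified enzyme | Buffer or medium: HEPES 25 mM pH 7.5, NaCl 150 mM, MgCl2, DTT | Schedule: GTP hydrolysis reaction 2 h at 25 °C | Signal: FP of antibody-bound GDP Alexa 633 tracer, ex 620/em 688 nm | Measure: Percent inhibition of Arfgap1-stimulated GTP hydrolysis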
# Tn6 DDE FP = inhibitors of Tn6 peptide binding to fibrin DD(E), primary screen, biochemical, fluorescence polarization, human fibrin, Tn6 probe; Fibrin DD(E) TRITC-Tn6 fluorescence polarization displacement; Fibrinogen beta chain (Homo sapiens), P02675; inhibition, % at 8.3 µM; 370,000 tested, 0.21% active;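 active means inhibition above a per-campaign cutoff: mean of compounds within control limits plus 3 SD, cut at about 15% in these data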
# Tn7 DDE FP = inhibitors of Tn7 peptide binding to fibrin DD(E), primary screen, biochemical, fluorescence polarization, human fibrin, Tn7 probe; 370,000 tested, 0.13% active; FP displacement of FITC-Tn7 peptide from fibrin DD(E); 0% = median of compound wells per plate; Fibrinogen beta chain (Homo sapiens), P02675; inhibition, % at 8.3 µM;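 active means inhibition above the mean of compounds falling within the control limits plus 3 SD of them, cut at about 14% in these data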
#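 Also added: labelled Tn7 tracer, 0.1 µM; Assay system: human fibrin DD(E) protein; Amount: 2 µM fibrin DD(E); Schedule: 10 min compound pre-incubation, 3 h probe incubation at room temperature; Repeats: one replicate per compound; Read-out basis: percent inhibition; Measured by: fluorescence polarization of the labelled Tn7 tracer.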
# DDE Tn6 FP ctr = counter-screen hit for Tn6 peptide-fibrin DD(E) binding disruption; shares compounds with Tn6 DDE FP; TRITC-Tn6 fluorescence polarization displacement; 0% = median of compound wells, not DMSO; inhibition, % at 8.3 µM; 680 tested, 2% active;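 active means inhibition above the mean of test compounds lying between the control limits plus 3 SD of those, cut at about 14% in these data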
# Tn6 DDE conf = inhibitors of Tn6 peptide binding to fibrin DD(E), confirmation, biochemical, fluorescence polarization, human fibrin, Tn6 probe | shares compounds with Tn6 DDE FP | FP displacement of TRITC-Tn6 peptide from DD(E); 0% = per-plate median of test wells | inhibition, % at 8.3 µM | 680 tested, 10% active;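 active means inhibition above the mean of compounds lying within the control limits plus 3 SD, cut at about 16% in these data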
# Numbers stand for hits; i = inactive; nt = not tested or not shown; + = active, no number.
SMILES,ASAP1 inh,ARFGAP1 inh,Tn6 DDE FP,Tn7 DDE FP,DDE Tn6 FP ctr,Tn6 DDE conf
COc1cccc2c1C(=O)c1c(O)c3c(c(O)c1C2=O)CC(O)(C(C)=O)CC3OC1CC(N(C)C)C(O)C(C)O1 (stereo unspecified),i,i,+,i,i,93.2
Cc1ccc(-n2nc3ccc(NC(=O)C(C)C)cc3n2)cc1,i,i,i,i,nt,nt
COc1ccc(OC[C@@H](O)CN2CCC(C(O)(c3ccccc3)c3ccccc3)CC2)cc1,nt,nt,i,i,nt,nt
COC(=O)[C@H](CC(C)C)N1Cc2nnn(CC3CCCCC3)c2-c2ccccc2S1(=O)=O,nt,nt,i,i,nt,nt
Cc1cc(C(=O)COc2cc(F)ccc2[N+](=O)[O-])c(C)n1C1CC1,i,i,16,i,i,i
C/C(=C\C(=O)c1cccnc1)Nc1ccc(O)cc1,i,i,44,i,i,i
CCOC(=O)CNC(=O)Nc1cccc(Cl)c1C,i,i,52,i,i,i
CCCCCCCCN1C(=O)[C@@H](CC(=O)N2CCCCC2)C[C@@]2(C(=O)OC)C1=C[C@H](C(C)C)O[C@@H]2C1CC1,nt,nt,i,i,nt,nt
Cc1cccc(C)c1-n1nnnc1C1(C)CN(S(C)(=O)=O)CC(=O)N1Cc1ccc(F)cc1 (stereo unspecified),nt,nt,16.0,i,i,i
Cc1ccc(S(=O)(=O)NCCC(=O)OCc2ccc([N+](=O)[O-])cc2)cc1C,i,i,18,i,i,i
COc1ccc(NS(=O)(=O)c2ccc(NC(C)=O)cc2)c(OC)c1,i,i,i,i,nt,nt
CC1(C)c2ccccc2N2CCC(=O)NC21/C=C/c1ccco1 (stereo unspecified),i,i,17.2,i,i,i
O=C1CCC[C@H]2Cc3nc4cccc(Cl)c4cc3C[C@]23CCCN13,nt,nt,i,i,nt,nt
C#CCNC(=O)C[C@H]1C[C@@]2(C(=O)OC)C(=C[C@H](C(C)(C)C)O[C@@H]2C)N(Cc2cccc3ccccc23)C1=O,nt,nt,i,i,nt,nt
CC1(C(=O)NS(=O)(=O)c2ccc(Cl)cc2)CCN1C(=O)CCc1ccc(Cl)cc1Cl (stereo unspecified),i,i,i,i,nt,nt
Cc1ccc(S(=O)(=O)Nc2ccccc2-c2ccccc2NS(=O)(=O)c2ccc(C)cc2)cc1,i,i,i,i,nt,nt
O=C(Nc1cccc(F)c1)c1ccc(-n2cncn2)c2ccoc12,i,i,16,i,i,i
CCCC/C=C1/[C@H](c2ccc(Cl)cc2)N(Cc2ccc3c(c2)OCO3)C2=N[C@H](c3ccccc3)CC(=O)N21,nt,nt,i,i,nt,nt
NC(N)=N/N=C/c1ccccc1OC(F)F,i,i,17,i,i,i
CC1(C)c2ccccc2N2CC(=O)N(CC(N)=O)C21C (stereo unspecified),i,i,76.3,i,i,i
CCOC(=O)NC[C@@]1(C(=O)OC)CC(=O)N(Cc2ccc(Cl)cc2)[C@@H]1c1ccc(OC)cc1,nt,nt,i,i,nt,nt
CCOc1ccc(NC(=O)C(C)Sc2nnc(C)n2C)cc1 (stereo unspecified),i,i,i,i,nt,nt
O=C1CCCC(O)=C1N=Nc1c(Cl)cc(C(F)(F)F)cc1Cl,i,i,43,i,i,i
COc1ccc(C(=O)c2ccsc2N)cc1,i,i,19,i,i,i
Cc1cc(N2C(=O)C(=O)/C(=C(/O)c3ccccc3)C2c2cccs2)no1 (stereo unspecified),i,i,20.8,i,i,i
SMILES,ASAP1 inh,ARFGAP1 inh,Tn6 DDE FP,Tn7 DDE FP,DDE Tn6 FP ctr,Tn6 DDE conf
COC(=O)[C@]12C[C@H](CC(=O)NCc3cccs3)C(=O)N(Cc3ccc(Cl)cc3Cl)C1=C[C@H](COCc1ccccc1)O[C@@H]2C,nt,nt,i,i,nt,nt
COc1cc2sc3ccc(-c4ccc(CN5CCOCC5)cc4)cc3c(=O)c2cc1OC,i,i,17.6,i,i,i
CC(C)(C)OC(=O)n1cc(-c2ccccc2)c2c(-c3ccccc3)c(O)ccc21,nt,nt,i,i,nt,nt
CC(=O)N1CCN=C1SCc1ccc(Br)cc1,i,i,20.0,i,i,i
Cc1cc2cc(CNC(=O)Nc3cccc(Cl)c3)ccc2n1C,i,i,70,i,i,18
O=C(CSc1nc2sc3c(c2c(=O)n1-c1ccc(Cl)cc1)CCC3)Nc1ccc(C(=O)O)cc1,nt,nt,i,i,nt,nt
CCN(CC)c1ccc(NC(=O)Nc2ccc(C(C)=O)cc2)cc1,i,i,i,i,nt,nt
COc1cc(NC(=O)c2ccccn2)ccc1NC(=O)c1ccccc1Cl,nt,nt,i,i,nt,nt
Cc1ccccc1C(=O)Nc1ccc(-c2nc3ccc(C(=O)c4ccccc4)cc3[nH]2)cc1,i,i,38.0,i,13.8,21.5
COc1ccc(-c2cn[nH]c2-c2ccc(OCc3ccccc3)cc2O)cc1,i,i,i,i,nt,nt
COc1ccccc1C=NN=C(N)C(N)=NN=Cc1ccccc1OC,i,i,i,i,nt,nt
COc1ccc(NC(=O)c2oc3ccccc3c2NC(=O)COc2ccccc2OC)c(OC)c1,i,i,18,i,i,i
CN(C)CCNC(=O)COc1ccc(Cl)cc1Cl,i,i,i,i,nt,nt
COc1ccccc1N1CCN(/N=C/c2ccc(C(=O)O)cc2)CC1,i,i,17,i,i,i
Fc1cccc(Cl)c1CNc1ccc(N2CCCC2)cc1,i,i,20.4,i,i,i
CCOc1ccc(-n2c(SCC(=O)Nc3ccccc3-c3ccccc3)nnc2-c2ccncc2)cc1,nt,nt,i,i,nt,nt
COc1cccc(OC)c1NC(=O)OC1CCC12CCC(c1ccccc1)CC2 (stereo unspecified),nt,nt,i,i,nt,nt
CCN(CC)c1ccc(N=C2C=CC(=O)C=C2NC(C)=O)cc1,i,i,20,i,i,54
NS(=O)(=O)c1ccc(NC(=O)CSc2nc3ccccc3c(=O)n2-c2ccc(Br)cc2)cc1,nt,nt,26.5,i,i,i
CCn1c(=S)[nH]c2ccccc21,i,i,16,i,i,i
COc1cccc(C=NNC(=O)c2ccncc2)c1O,i,i,i,i,nt,nt
